Experimental data of several laboratories.
Protocols differ between the studies behind these lines.
Target: Muscle, skeletal receptor tyrosine-protein kinase (MUSK, Homo sapiens, UniProt O15146)
Sequence (O15146 24-869, as in one of the studies): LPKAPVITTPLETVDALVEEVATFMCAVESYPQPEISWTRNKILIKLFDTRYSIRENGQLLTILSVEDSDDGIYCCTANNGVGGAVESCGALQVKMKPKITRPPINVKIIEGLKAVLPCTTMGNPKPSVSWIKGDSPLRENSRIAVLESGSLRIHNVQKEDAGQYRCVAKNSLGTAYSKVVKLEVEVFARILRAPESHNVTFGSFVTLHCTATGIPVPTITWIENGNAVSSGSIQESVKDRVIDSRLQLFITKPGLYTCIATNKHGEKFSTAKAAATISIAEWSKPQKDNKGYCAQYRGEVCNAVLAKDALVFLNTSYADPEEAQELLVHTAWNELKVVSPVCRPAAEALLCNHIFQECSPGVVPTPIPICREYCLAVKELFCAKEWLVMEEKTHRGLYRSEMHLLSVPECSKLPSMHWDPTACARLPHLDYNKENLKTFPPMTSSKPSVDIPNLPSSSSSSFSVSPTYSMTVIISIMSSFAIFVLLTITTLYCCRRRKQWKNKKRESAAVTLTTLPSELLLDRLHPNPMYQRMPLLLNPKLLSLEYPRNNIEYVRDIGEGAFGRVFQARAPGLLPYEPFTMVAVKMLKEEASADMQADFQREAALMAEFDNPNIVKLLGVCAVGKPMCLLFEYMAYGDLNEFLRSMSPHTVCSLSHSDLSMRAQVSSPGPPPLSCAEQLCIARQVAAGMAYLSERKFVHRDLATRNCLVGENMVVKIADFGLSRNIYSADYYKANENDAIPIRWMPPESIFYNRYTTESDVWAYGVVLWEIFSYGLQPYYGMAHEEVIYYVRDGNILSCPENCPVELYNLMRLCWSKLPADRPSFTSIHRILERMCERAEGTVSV

`O=C1CCc2cc(Nc3cc(OC4CCOCC4)c([N+](=O)[O-])cc3Cl)ccc2N1` has a remaining binding of 100% (cell-free assay; competition with immobilised ligand; 1 µM).
`c1cncc(-c2cccc(Nc3nccc(NC4CCCCC4)n3)c2)c1` has a remaining binding of 86% (binding; competition with immobilised ligand; 10 µM).
`CC1CCCN1c1nccc(-c2cnn3ncccc23)n1` (stereo not shown) has a remaining binding of 100% (binding; 1 µM).
`Cc1cnc(Nc2ccc(C(=O)N3CCC(N4CCCC4)CC3)cc2)nc1-c1cc2ccccc2s1` gave a remaining binding of 30% (binding; competition with immobilised ligand; 1 µM).
The remaining binding of `CN(CCCC(F)(F)F)c1nccc(-c2cnn3ncccc23)n1` is reported as 100% (binding; 1 µM).
`O=C(c1ccc(Nc2nccc(-c3cc4ccccc4s3)n2)cc1)N1CCC(N2CCCC2)CC1` gave a remaining binding of 72% (binding; competition with immobilised ligand; 1 µM).
For `N[C@H]1CCN(c2nccc(-c3cnn4ncccc34)n2)C1`, the remaining binding was 100% (binding; 1 µM).
For `O=C(NS(=O)(=O)c1ccc(NCC2CCOCC2)c([N+](=O)[O-])c1)c1ccc(N2CCN(Cc3ccc(C(F)(F)F)cc3-c3ccc(Cl)cc3)CC2)cc1Oc1cnc2[nH]ccc2c1`, the remaining binding was 98% (cell-free assay; competition with immobilised ligand; 1 µM).
The remaining binding of `CN(C)c1nccc(-c2cnn3ncccc23)n1` is reported as 92% (binding; 1 µM).
`Nc1ncc2c(n1)-c1c([nH]c3ccc(C#CC4CC4)cc13)CCCC2` has a remaining binding of 100% (binding; competition with immobilised ligand; 1 µM).
For `CN(c1nccc(-c2cnn3ncccc23)n1)C1CC1`, the remaining binding was 100% (binding; 1 µM).
`CC(=O)c1c(NS(C)(=O)=O)c2cc(-c3ccc(Cl)cc3)c(-c3ccc(Cl)cc3Cl)nc2n(C)c1=O` gave a remaining binding of 99% (cell-free assay; competition with immobilised ligand; 1 µM).
The remaining binding of `COc1cnc(Nc2cccc(S(N)(=O)=O)c2)nc1N1CCN(c2ccccc2)C(=O)C1` is reported as 99% (binding; competition with immobilised ligand; 1 µM).
For `FC(F)(F)Oc1cccc(-c2cnc3ccc(-c4ccncc4)nn23)c1`, the remaining binding was 99% (cell-free assay; competition with immobilised ligand; 5 µM).
With `CCC(=O)N[C@H]1CC[C@@H](C(=O)N(C)c2ccc(-c3nc4ccccc4o3)cc2)C1` the remaining binding was 100% (cell-free assay; competition with immobilised ligand; 1 µM).
`O=C(NCC1CCOCC1)c1n[nH]cc1NC(=O)c1c(F)cccc1F` has a remaining binding of 88% (binding; competition with immobilised ligand; 1 µM).
`CCS(=O)(=O)c1cc2cc(C[C@](O)(CC(C)(C)c3ccc(F)cc3C(N)=O)C(F)(F)F)[nH]c2cn1` gave a remaining binding of 94% (cell-free assay; competition with immobilised ligand; 1 µM).
`CNC(=O)[C@@H]1CC[C@@H](n2c(-c3ccc4cnccc4c3)nc3ccc(C(=O)NCc4cccc(C(N)=O)c4)cc32)C1` has a remaining binding of 90% (binding; competition with immobilised ligand; 1 µM).
`CO[C@@H](C)c1c(Nc2ccc([C@@H](N(C)C(=O)C3CCS(=O)(=O)CC3)C(F)(F)F)cc2)cnc2cc(Cl)nn12` has a remaining binding of 88% (cell-free assay; competition with immobilised ligand; 1 µM).
The remaining binding of `C[C@H]1CCN(c2nccc(-c3cnn4ncccc34)n2)C1` is reported as 80% (binding; 1 µM).
`O=C(c1ccc(Nc2ncc(Cl)c(-c3cc4ccccc4s3)n2)cc1)N1CCC(N2CCCC2)CC1` has a remaining binding of 24% (binding; competition with immobilised ligand; 1 µM).
`COc1ccc2c(c1)O[C@@H](c1ccc(OC)c(OC)c1)C[C@H]2NC(=O)C1(c2ccc3c(c2)OC(F)(F)O3)CC1` gave a remaining binding of 94% (cell-free assay; competition with immobilised ligand; 1 µM).
